In the library only some 2% were active in any assay of this set; here they are far more common.
dFosB act: enhances mouse delta FosB homodimer DNA binding. activation, % at 25 µM. purified delta FosB, TAMRA-CDK5 oligo fluorescence polarization; percent of positive-control signal above neutral wells. AID 493131. 0.99% of 340,000 active;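 active = mean activation above about 17%, with every replicate also reaching it, limit read from the data, passing the limit was not always enough; inconclusive = only one of the two conditions met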
SR-BI DiI-HDL act: SR-BI HDL lipid transfer activation. CHO ldlA[mSR-BI] cells, DiI-HDL uptake fluorescence, 3 h; 100 = double the neutral-control signal. activation, % at 12.5 µM. 0.096% of 320,000 active. AID 504775;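 active = mean replicate activation of at least 60% and every replicate at or above 60%; inconclusive = mean or all-replicate condition met, but not both; inactive = mean below 60% and not all replicates reaching 60%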;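 also: 0% = median plate neutral-control signal and 100% = twice that signal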
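Assay system: LDL receptor-deficient CHO ldlA cells overexpressing murine SR-BI / Medium: BSA-supplemented, HEPES-buffered Ham's F12, pH 7.4 / Probe or stimulus: DiI-labelled HDL at 10 µg/mL final / Timing: compound with DiI-HDL co-incubation, 3 h at 37 °C / Technique: bottom-read cell fluorescence after medium removal, ex 550/em 595 nm / Measure: HDL uptake via cellular fluorescence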
SR-BI DiI inh: blocks mouse SR-BI lipid uptake from DiI-HDL; Q61009; 0.96% of 320,000 active; inhibition, % at 12.5 µM; ldlA[mSR-BI] CHO cells, DiI-HDL uptake fluorescence, 3 h;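 active = mean replicate inhibition of at least 70% and a set share of replicates each scoring 70 or more; inconclusive = meets just one of the two criteria; inactive = fails both criteria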;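 also: 0% = median of neutral control wells and 100% = median of positive control wells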
CDK5 p35 inh: CDK5/p35 (human) kinase inhibition | Recombinant CDK5/p35, ADP-Glo luminescence, 60 min | 0.01% of 330,000 active | Q00535+Q15078 | inhibition, % at 10 µM;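 active = highest replicate inhibition of at least 50% and at least 75% of replicates reaching 50%; inconclusive = only one of the two criteria met; inactive = both criteria failed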;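 also: plate controls were DMSO neutral control for no effect and GW8510 at 10 µM for full effect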
Target sequence (Q00535 whole entry, looked up): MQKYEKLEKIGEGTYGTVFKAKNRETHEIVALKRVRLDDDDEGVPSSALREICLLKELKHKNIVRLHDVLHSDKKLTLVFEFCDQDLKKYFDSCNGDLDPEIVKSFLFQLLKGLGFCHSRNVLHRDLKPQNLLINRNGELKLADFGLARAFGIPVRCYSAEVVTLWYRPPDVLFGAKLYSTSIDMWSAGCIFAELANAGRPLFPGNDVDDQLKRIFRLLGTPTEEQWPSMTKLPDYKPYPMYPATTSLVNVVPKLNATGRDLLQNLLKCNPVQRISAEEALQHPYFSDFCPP
Target sequence (Q15078 whole entry, looked up): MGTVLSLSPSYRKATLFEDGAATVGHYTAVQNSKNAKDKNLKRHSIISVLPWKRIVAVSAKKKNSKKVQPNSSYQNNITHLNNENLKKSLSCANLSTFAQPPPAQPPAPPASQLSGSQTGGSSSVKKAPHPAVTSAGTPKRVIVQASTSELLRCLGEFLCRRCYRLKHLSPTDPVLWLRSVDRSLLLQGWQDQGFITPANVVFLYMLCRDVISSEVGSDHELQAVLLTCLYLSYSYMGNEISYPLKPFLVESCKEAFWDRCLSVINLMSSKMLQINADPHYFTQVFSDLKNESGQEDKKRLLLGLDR
An asterisk follows results filed as active; ? = inconclusive; / = no result shown.

SMILES	dFosB act	SR-BI DiI-HDL act	SR-BI DiI inh	CDK5 p35 inh
C/C(=N\Nc1cc(-c2ccccc2)nc(-c2ccccc2)n1)c1ccc(O)c(C)c1	-13.3	-94.3	94.3*	0.2
CC(NC(=O)C12CC3CC(C)(CC(C)(C3)C1)C2)c1ccncc1 (stereo not drawn)	-5.1	33.6	-33.6	-0.5
O=C(N/N=C/c1cccn1-c1ccc([N+](=O)[O-])cc1)c1cccnc1	-13.9	-88.8	88.8*	0.4
O=C(CC1S/C(=N/N=C/c2c[nH]c3ccccc23)NC1=O)Nc1ccccc1 (stereo not drawn)	3.6	-41.3	41.3	-1.0
COc1ccccc1NC(=O)CSc1ccc(-c2ccc(-n3ccnc3)cc2)nn1	-9.6	-26.8	26.8	1.9
Cc1ccc(NC(=O)c2ncn(CC(=O)NCc3ccc4[nH]ccc4c3)n2)cc1C	1.3	-11.1	11.1	-0.3
COc1ccc(CNC(=O)c2cc(=O)c3cc(C)ccc3o2)cc1	17.4*	5.0	-5.0	-0.4
COc1ccc(C(=O)NC(=S)Nc2ccccc2N2CCOCC2)cc1Br	-5.0	-54.8	54.8	1.9
CCOC(=O)c1cc(-c2ccccc2)sc1NC(=O)COC(=O)c1ccc(Cl)c(S(N)(=O)=O)c1	-2.9	-27.6	27.6	-5.3
O=C(Nc1cccc(S(=O)(=O)N2CCOCC2)c1)c1cccc(S(=O)(=O)N2CCCCC2)c1	3.1	-33.3	33.3	2.0
CCCOc1ccc(-c2c(C(=O)N/N=C/c3cccs3)nnn2-c2nonc2N)cc1	5.4	-73.3	73.3*	-0.8
c1ccc(-c2[nH]ncc2CN2CCN(Cc3ccc4c(c3)OCO4)CC2)cc1	-11.3	15.5	-15.5	-2.4
CC(=O)c1ccc(NC(=O)c2ccc(C)c(S(=O)(=O)N3CCOCC3)c2)cc1	-10.7	-85.3	85.3*	1.1
Cc1ccc(NC(=O)c2ccc(Cl)c(S(=O)(=O)NCc3ccco3)c2)c(O)c1	-7.5	-89.9	90.0*	-2.2
CC1C(C#N)=C(N)OC2=C1C(=O)CC(c1ccccc1)C2 (stereo not drawn)	-3.8	/	/	-0.7
CCC(=O)NNC(=O)CCC(=O)Nc1ccc(C)cc1C	7.1	18.3	-18.3	-1.9
CN(/N=C\c1ccc(O)c(O)c1)c1nc(-c2ccccc2)cc(-c2ccccc2)n1	-24.6	-112.0	112.0*	-1.5
O=S(=O)(c1cccc(COc2ccc(Cl)cc2Cl)c1)N1CCOCC1	-2.4	-71.8	71.8*	-0.3
Cc1ccc(-c2nnc(NCc3nc4ccccc4[nH]3)c3ccccc23)cc1S(=O)(=O)N(C)C	?	-43.4	43.4	0.1
COc1ccccc1CN1C(=O)[C@@H]2Cc3c([nH]c4ccccc34)C(C)(C)N2C1=O	0.5	-76.2	76.2*	-0.2
CC(=O)Nc1ccc(C(=O)N/N=C/c2ccccc2OC(=O)c2ccc(Cl)cc2)cc1	-3.6	-52.4	52.4	-1.5
CCCCN1C2=C(C(=O)CCC2)C(c2ccc(Cl)c(Cl)c2)C2=C1c1ccccc1C2=O (stereo not drawn)	-11.8	-85.3	85.3*	2.3
CCCCN(C(=O)CN1C(=O)C2CCCCC2C1=O)c1c(N)n(CCC)c(=O)[nH]c1=O (stereo not drawn)	-5.6	-19.9	19.9	-4.5
Cc1cccc2sc(NNC(=O)c3ccc(S(=O)(=O)N4CCCC(C)C4)cc3)nc12 (stereo not drawn)	-5.1	-127.7	127.8*	-1.6
CC(C)n1cc(/C=C2\NC(=O)N(c3cccc(Cl)c3)C2=O)c2ccccc21	-3.0	-97.8	97.8*	1.4
SMILES	dFosB act	SR-BI DiI-HDL act	SR-BI DiI inh	CDK5 p35 inh
COc1cc(C(=O)Nc2cccc(NC(=O)c3ccccc3)c2)cc(OC)c1OC	-19.4	/	/	-1.6
Cc1cc(Nc2cccc(Cl)c2)c2ccccc2n1	-12.9	-20.2	20.2	-0.7
CC(C)Sc1nc2c(c(=O)n1C)SC(C)C2 (stereo not drawn)	-2.8	182.8*	-182.8	1.8
CCOc1cc(C(=O)Nc2ccc3c(c2)OCO3)ccc1OC(F)F	15.0	-88.7	88.7*	0.6
COc1cc(NC(=O)c2ccc3c(c2)OCCO3)ccc1NC(=O)c1cccs1	-4.4	-73.9	73.9*	0.8
O=C(COC(=O)COc1ccccc1)NCCC1=CCCCC1	-5.6	73.3*	-73.3	0.4
O=C1Nc2ccccc2/C1=N\N=C\C1=C(N2CCOCC2)C(=C\c2ccccc2)/CC1	0.1	-127.7	127.7*	6.7
CSc1sc(-c2ccnc(SCCS(C)(=O)=O)n2)c(-c2ccccc2)c1C#N	-9.2	-51.1	51.0	-0.9
NC(=O)C1CCN(C(=O)CCSCc2ccccc2)CC1	9.3	10.1	-10.1	-1.5
Cc1ccc(-c2c(C(=O)N/N=C/c3sccc3C)nnn2-c2nonc2N)cc1	-4.1	-84.6	84.6*	0.7
COc1cccc(NC(=O)Cc2nc(-c3ccccc3)sc2-c2ccc(C)cc2)c1	-8.3	-86.2	86.2*	1.1
COc1cc(OC)cc(C(=O)NC(C)CNc2ccc(Cl)cc2[N+](=O)[O-])c1 (stereo not drawn)	-6.7	-79.1	79.1*	-0.2
CCOC(=O)COc1c(Br)cc(/C=C2\SC(=O)N(CC(=O)N3CCCC3)C2=O)cc1OC	-1.6	-72.1	72.1*	1.3
CN(Cc1ccc(C(F)(F)F)cc1)C(=O)C1CC(=O)N(Cc2ccco2)C1 (stereo not drawn)	-4.1	-2.3	2.3	2.6
COc1cccc(CNC(=O)c2ccc(CS(=O)c3ccccc3)o2)c1 (stereo not drawn)	5.1	4.6	-4.6	/
CCC(/C=C1\Oc2ccc(OC)cc2N1C)=C\c1sc2ccccc2[n+]1CCCS(=O)(=O)[O-]	25.7*	12.7	-12.7	1.6
Cc1ccc(/C=N/NC(=O)c2nnn(-c3nonc3N)c2-c2ccccc2)o1	-3.3	-22.4	22.4	0.0
O=C(COC(=O)C1COc2ccccc2O1)Nc1ccccc1OC(F)F (stereo not drawn)	-5.5	7.6	-7.6	-0.2
O=C1CCC(C(=O)NCc2ccccc2)N1 (stereo not drawn)	6.0	-13.2	13.2	-0.7
COc1ccc(C2/C=C\CN(S(=O)(=O)c3ccc(C)cc3)[C@H](Cc3ccccc3)C(=O)N2Cc2ccc(F)cc2)cc1 (stereo partly drawn)	-5.2	-16.3	16.3	-0.9
CC1=CC(=C(C#N)C#N)C=C(C)N1CCN1CCNCC1	18.6*	22.9	-22.9	1.5
COc1ccc2c(c1)[nH]c1c(=O)n(/N=C/c3ccc(OC)c(CN4CCCCC4)c3)cnc12	74.0*	22.9	-22.9	1.3
COc1cc(C=c2c3ccccc3n3c2cc(-c2ccccc2)[n+]3C)cc(OC)c1OC	-6.1	-33.1	33.1	1.4
O=C(NC1CCS(=O)(=O)C1)c1cccs1 (stereo not drawn)	-2.8	/	/	-0.8
Nc1ccc(-c2nc3c(ccc4ccccc43)[nH]2)cc1	0.8	-27.0	27.0	-6.1
COc1ccccc1Nc1nc(-c2sc(NC(=O)c3ccccc3)nc2C)cs1	-1.0	-59.2	59.2	-0.4
CCOc1ccc(C(C(=O)NC2CCCC2)N(C(=O)c2snc(C(N)=O)c2N)c2cccc(O)c2)cc1 (stereo not drawn)	-10.7	7.9	-7.9	-5.4
Cc1ccc2[nH]c(O)c(N=NC(=O)CCc3ccccc3)c2c1Br	17.0*	2.6	-2.6	0.3
COc1ccccc1CC(=O)N1CCC(n2nccc2NC(=O)C2CCOC2)CC1 (stereo not drawn)	1.2	-19.9	19.9	-1.2

Screening results: PubChem, Broad Institute
